# Measured values of several laboratories.
# Each line is one published result; the experiments were not run side by side.
# Target: High affinity nerve growth factor receptor (NTRK1, Homo sapiens, UniProt P04629)
SMILES,effect on,action,method,concentration,measurement,value
C=CC(=O)N1CCC([C@@H]2CCNc3c(C(N)=O)c(-c4ccc(Oc5ccccc5)cc4)nn32)CC1,cell-free assay,,,1 µM,inhibition,47%
CCCCC(=O)Nc1ccc(-c2ccc3ncn(CCC)c(=O)c3c2)cn1,binding,,competition with immobilised ligand,0.5 µM,remaining binding,99%
CO[C@@H]1[C@H](N(C)C(=O)c2ccccc2)C[C@H]2O[C@]1(C)n1c3ccccc3c3c4c(c5c6ccccc6n2c5c31)C(=O)NC4,enzyme activity,inhibitor,,1 µM,inhibition,98%
COc1ccc2oc(-c3ccc4nc(N)oc4c3)c/c(=N\c3ccccc3NC(=O)CCN)c2c1,binding,,,1 µM,remaining binding,88%
N#Cc1ccc(NC(=O)Nc2ccccc2)cc1,cell-free assay,,competition with immobilised ligand,25 µM,remaining binding,55%
COc1ccc2[nH]c3c4[nH]c5ccc(OC)cc5c4c4c(c3c2c1)C(=O)NC4=O,binding,,competition with immobilised ligand,1 µM,remaining binding,40%
CN(C)C(=O)c1cc2cnc(Nc3ccc(-c4ccc5c(=O)cc(N6CCOCC6)oc5c4)cc3)nc2n1C1CCCC1,binding,,competition with immobilised ligand,1 µM,remaining binding,3.7%
C1=C/COCc2cc(ccc2OCCN2CCCC2)Nc2nccc(n2)-c2cccc(c2)COC/1,binding,,,0.1 µM,remaining binding,10%
C[C@H]1CC[C@H](n2c3cnccc3c3cnc(Nc4ccc5c(n4)CCN(C(=O)CO)C5)nc32)CC1,cell-free assay,,competition with immobilised ligand,1 µM,remaining binding,18%
